Results as given in paper PMC2843780 (Bioorganic & medicinal chemistry letters, 2010).
Read-outs that look alike come from different tables or passages of the source. Each block holds one compound with its values, some of them ahead of it.

Assays:
[1] = molecular target: hM3 (Homo sapiens, UniProt P20309); test: calcium mobilization assay, hM3 CHO-K1 cells; format: cell-based
[2] = test system: M1; conditions: cited from earlier work; for IC50: read-out: M1 IC50, MLSCN screen hit
[3] = molecular target: T1, hM2 (Homo sapiens, UniProt P08172); test: calcium mobilization assay, hM2 CHO cells with Gqi5 chimeric G protein; format: cell-based; conditions: compound at 10 μM
T1 sequence (P08172 1-466): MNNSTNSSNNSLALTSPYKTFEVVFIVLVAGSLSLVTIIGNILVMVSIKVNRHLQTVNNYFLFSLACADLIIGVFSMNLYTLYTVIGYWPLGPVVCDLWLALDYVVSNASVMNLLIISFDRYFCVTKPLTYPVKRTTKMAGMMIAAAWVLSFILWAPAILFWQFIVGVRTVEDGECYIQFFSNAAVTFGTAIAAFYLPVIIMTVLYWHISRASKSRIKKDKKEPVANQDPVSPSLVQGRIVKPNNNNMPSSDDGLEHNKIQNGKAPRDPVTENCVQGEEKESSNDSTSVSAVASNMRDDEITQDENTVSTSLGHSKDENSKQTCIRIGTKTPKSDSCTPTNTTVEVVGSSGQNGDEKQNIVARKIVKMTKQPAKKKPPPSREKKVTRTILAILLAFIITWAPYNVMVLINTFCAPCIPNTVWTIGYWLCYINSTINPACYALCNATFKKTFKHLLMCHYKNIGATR
Method in brief: (§1)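 CHO-K1 cells stably expressing human receptor (M2 line also stably transfected with Gqi5 chimeric G protein so it signals through calcium; M5 line without chimera) were plated overnight. Cells were loaded with 2 μM Fluo-4 AM in HBSS/20 mM HEPES/2.5 mM probenecid, pH 7.4, for 45 min at 37°C, then dye was replaced with buffer. Cells were pre-incubated with 10 μM test compound, then given sub-maximal acetylcholine or carbachol. Signal was normalized to baseline and expressed as % of maximal acetylcholine response.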

[4] = molecular target: T2, hM5 (Homo sapiens, UniProt P08912); test: calcium mobilization assay, hM5 CHO-K1 cells; format: cell-based; conditions: compound at 10 μM
T2 sequence (P08912 1-532): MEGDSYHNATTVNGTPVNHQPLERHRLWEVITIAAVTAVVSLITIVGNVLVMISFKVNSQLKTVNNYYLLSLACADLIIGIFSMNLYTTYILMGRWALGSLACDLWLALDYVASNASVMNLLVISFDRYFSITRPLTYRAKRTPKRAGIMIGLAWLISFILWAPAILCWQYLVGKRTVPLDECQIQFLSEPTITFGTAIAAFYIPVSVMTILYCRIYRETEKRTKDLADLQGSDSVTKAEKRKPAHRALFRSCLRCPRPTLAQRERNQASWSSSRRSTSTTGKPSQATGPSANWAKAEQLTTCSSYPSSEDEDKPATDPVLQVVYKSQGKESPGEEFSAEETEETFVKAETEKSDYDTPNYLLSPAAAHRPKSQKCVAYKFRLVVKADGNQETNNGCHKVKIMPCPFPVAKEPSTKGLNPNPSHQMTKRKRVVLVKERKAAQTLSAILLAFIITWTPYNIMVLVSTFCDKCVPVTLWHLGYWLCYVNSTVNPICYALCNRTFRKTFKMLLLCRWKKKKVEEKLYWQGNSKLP
Method in brief: as §1

Sequence of hM3 (P20309 whole entry): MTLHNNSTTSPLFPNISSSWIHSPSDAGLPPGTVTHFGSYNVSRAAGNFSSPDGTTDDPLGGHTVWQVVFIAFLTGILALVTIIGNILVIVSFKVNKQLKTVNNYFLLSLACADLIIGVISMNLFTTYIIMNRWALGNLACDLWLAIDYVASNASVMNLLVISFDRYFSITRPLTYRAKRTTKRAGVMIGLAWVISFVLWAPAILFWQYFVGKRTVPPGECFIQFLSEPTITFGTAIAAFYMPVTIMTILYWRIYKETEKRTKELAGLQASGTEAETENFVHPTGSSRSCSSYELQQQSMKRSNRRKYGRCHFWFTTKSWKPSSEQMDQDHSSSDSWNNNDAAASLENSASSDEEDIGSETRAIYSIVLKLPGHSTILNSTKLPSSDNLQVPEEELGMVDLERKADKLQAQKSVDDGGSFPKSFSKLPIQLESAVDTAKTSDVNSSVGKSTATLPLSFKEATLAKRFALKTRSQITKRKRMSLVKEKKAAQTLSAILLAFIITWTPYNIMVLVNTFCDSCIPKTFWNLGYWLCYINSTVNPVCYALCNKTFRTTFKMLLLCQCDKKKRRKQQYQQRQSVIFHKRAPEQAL

- IC50 [1]: 8.2 µM
Compound: CCN1CCN(c2ccc(NC(=O)c3ccccc3Cl)cc2Cl)CC1 [Compound 8a]

Compound: CCN1CCN(c2ccc(NC(=O)CCC3CCCC3)cc2Cl)CC1 [Compound 5]
- selectivity versus M4 ([2]; M1 over M4): > 340 fold
- IC50 [2]: 0.441 µM

Compound: CCN1CCN(c2ccc(NC(=O)c3ccccc3)cc2Cl)CC1 [Compound 6]
- selectivity versus M2-M5 ([2]; M1 over M2-M5): > 30 fold
- IC50 ([2]; original sample): 5 µM

- effect on an ACh EC80 on M2 [3]: little effect
- effect on an ACh EC80 on M3 ([1]; compound at 10 μM): little effect
- effect on an ACh EC80 on M5 [4]: little effect
Compound: CCN1CCN(c2ccc(NC(=O)c3cc(C(F)(F)F)cc(C(F)(F)F)c3)cc2Cl)CC1 [Compound 8i]
